Assay results from different studies.
Compare with care: the assays were run in different laboratories.
Target: Serine/threonine-protein kinase pim-1 (PIM1, Homo sapiens, UniProt P11309)

Compound | observed | technique | concentration | remaining binding
CN(c1nccc(-c2cnn3ncccc23)n1)C1CC1 | binding | – | 1 µM | 100%
O=C(c1ccc(Nc2ncc(Cl)c(-c3cc4ccccc4s3)n2)cc1)N1CCC(N2CCCC2)CC1 | binding | competition with immobilised ligand | 1 µM | 84%
Cc1cc(NC(=O)c2cccc(S(F)(F)(F)(F)F)c2)cc(-n2ccn3nc(-c4cccnc4)cc23)c1 | cell-free assay | competition with immobilised ligand | 1 µM | 95.6%
COc1ccnn2ncc(-c3ccnc(N(C)C)n3)c12 | binding | – | 1 µM | 74%
CCCCN(CCCC)C(=O)CN1C[C@H](c2cc(OC)c3c(c2)OCO3)[C@@H](C(=O)O)[C@@H]1CC(C)(C)CCC | cell-free assay | competition with immobilised ligand | 1 µM | 100%
COc1cnc(Nc2cccc(S(N)(=O)=O)c2)nc1N1CCN(c2ccccc2)C(=O)C1 | binding | competition with immobilised ligand | 1 µM | 100%
C[C@H](c1ccc(F)cc1)N(Cc1cccc(C(=O)O)c1)C(=O)c1cnc2ccccc2c1 | cell-free assay | competition with immobilised ligand | 1 µM | 100%
C[C@@H]1CN(c2ccc3ncc(-c4ccc5[nH]nc(C6CC6)c5c4)n3n2)C[C@H](C)O1 | binding | competition with immobilised ligand | 50 nM | 66%
Nc1ncc2c(n1)-c1c([nH]c3ccc(C#CC4CC4)cc13)CCCC2 | binding | competition with immobilised ligand | 1 µM | 73%
N[C@H]1CCN(c2nccc(-c3cnn4ncccc34)n2)C1 | binding | – | 1 µM | 99%
CNC(=O)c1ccc(Nc2ncc(C(F)(F)F)c(NCc3nccnc3N(C)S(C)(=O)=O)n2)cc1 | cell-free assay | competition with immobilised ligand | 0.1 µM | 93%
c1cnn2ncc(-c3ccnc(N4CCC45COC5)n3)c2c1 | binding | – | 1 µM | 71%
CC(C)(C)c1ccc(-c2nc(CBr)nn2-c2cccc(O)c2)cc1 | cell-free assay | competition with immobilised ligand | 10 µM | 90%
O=C(NC[C@@H]1[C@H]2CN(C(=O)OCc3cc(C(F)(F)F)cc(C(F)(F)F)c3)C[C@@H]12)c1ccc2[nH]nnc2c1 | cell-free assay | competition with immobilised ligand | 1 µM | 98%
O=C(NCC1CCOCC1)c1n[nH]cc1NC(=O)c1c(F)cccc1F | binding | competition with immobilised ligand | 1 µM | 100%
COc1ncc2cc3ccccc3nc2c1C#N | cell-free assay | competition with immobilised ligand | 5 µM | 87%
O=C(NCCCN1CCOCC1)c1ccc(Nc2nccc(-c3cc4ccccc4s3)n2)cc1 | binding | competition with immobilised ligand | 1 µM | 85%
Cc1cc(C)c(-n2ccn3nc(-c4cccnc4)cc23)cc1NC(=O)c1cc(C#N)cc(S(F)(F)(F)(F)F)c1 | cell-free assay | competition with immobilised ligand | 0.1 µM | 92%
O=C(c1ccc(Nc2ncc(Cl)c(-c3ccc(Cl)s3)n2)cc1)N1CCC(N2CCCC2)CC1 | binding | competition with immobilised ligand | 1 µM | 87%
CN(CCCC(F)(F)F)c1nccc(-c2cnn3ncccc23)n1 | binding | – | 1 µM | 98%
CNC(=O)Nc1ccc2c(c1)CC[C@@]21OC(=O)N(CC(=O)N(Cc2ccc(F)cc2)[C@@H](C)C(F)(F)F)C1=O | cell-free assay | competition with immobilised ligand | 1 µM | 100%
C[C@H]1CCN(c2nccc(-c3cnn4ncccc34)n2)C1 | binding | – | 1 µM | 83%
CC(=O)C1=C(C)N(c2cccc(C(F)(F)F)c2)C(=O)N[C@@H]1c1ccc(C#N)nc1 | cell-free assay | competition with immobilised ligand | 1 µM | 100%
Cc1cnn2ncc(-c3ccnc(N(C)C)n3)c2c1 | binding | – | 1 µM | 80%
N#Cc1ccccc1CSc1nnc2c(n1)[nH]c1ccccc12 | binding | competition with immobilised ligand | 10 µM | 90%
